The source of these data is ChEMBL document CHEMBL2321703, “Identification of novel D-amino acid oxidase inhibitors by in silico screening and their functional characterization in vitro” (J Med Chem, 2013).

The target in assay [1] is T1, D-amino-acid oxidase (Homo sapiens, UniProt P14920). In words: Inhibition of human recombinant N-terminal His-tagged DAO expressed in Escherichia coli BL21(DE3) using D-serine as substrate by colorimetric assay.
Assay [2] concerns the target T2, Serine racemase (Homo sapiens) (UniProt Q9GZT4).
T2 sequence (whole entry): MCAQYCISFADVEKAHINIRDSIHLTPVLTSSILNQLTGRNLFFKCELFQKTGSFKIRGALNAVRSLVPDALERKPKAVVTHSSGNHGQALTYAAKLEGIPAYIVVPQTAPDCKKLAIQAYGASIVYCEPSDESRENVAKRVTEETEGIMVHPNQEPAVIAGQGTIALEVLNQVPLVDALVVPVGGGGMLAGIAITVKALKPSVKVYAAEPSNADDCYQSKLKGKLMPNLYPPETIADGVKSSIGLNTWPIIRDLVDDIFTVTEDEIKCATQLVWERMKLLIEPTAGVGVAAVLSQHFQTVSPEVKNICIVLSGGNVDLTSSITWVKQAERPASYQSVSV
The assay can be described thus: (§1) Inhibition of human recombinant N-terminal His-tagged serine racemase expressed in Escherichia coli BL21(DE3) using L-serine as substrate after 10 mins by fluorescence assay. In outline:
(§2)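 Purified enzyme (30 μg) in 40 mM Tris-HCl pH 8.0, 60 μM pyridoxal phosphate, 1 mM MgCl2, ATP, 1 mM dithiothreitol, 10 mM L-Ser, with compound; 37 °C, 10 min; methanol stop. D-Ser quantified by OPA/Boc-L-cysteine derivatization and reversed-phase HPLC fluorescence (ex 344, em 443 nm).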

Assay [3] deals with T3, Serine racemase (Homo sapiens, UniProt Q9GZT4).
T3 sequence (Q9GZT4 whole entry): T2 sequence (whole entry)
The assay is described as §1. The method, boiled down:
as §2

In assay [4] the target is T1, D-amino-acid oxidase. The assay can be described thus: Inhibition of human recombinant N-terminal His-tagged DAO expressed in Escherichia coli BL21(DE3) using D-alanine as substrate assessed as residual activity at 10000 uM by colorimetric assay relative to control. In outline: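 Purified enzyme (0.23–4.2 μg) in air-saturated 40 mM sodium pyrophosphate pH 8.3, 23 U catalase, 60 μM FAD, 10 mM D-amino acid substrate, with compound; 37 °C, 10 min; stopped with trichloroacetic acid. 2-Oxo acid reacted with 2,4-dinitrophenylhydrazine, A445 read against substrate-free blank.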
Target sequence in this assay (P14920 whole entry, looked up): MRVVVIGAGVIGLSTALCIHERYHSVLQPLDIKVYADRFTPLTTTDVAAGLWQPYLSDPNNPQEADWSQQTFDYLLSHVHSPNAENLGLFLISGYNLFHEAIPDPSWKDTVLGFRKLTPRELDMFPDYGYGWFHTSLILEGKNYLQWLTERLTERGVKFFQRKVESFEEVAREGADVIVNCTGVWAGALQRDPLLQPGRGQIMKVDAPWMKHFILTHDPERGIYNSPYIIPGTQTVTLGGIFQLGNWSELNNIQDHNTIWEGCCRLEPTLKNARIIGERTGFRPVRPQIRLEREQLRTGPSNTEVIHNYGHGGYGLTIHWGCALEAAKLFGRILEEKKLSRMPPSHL

For assay [5], the target named is T4, D-aspartate oxidase (Homo sapiens, UniProt Q99489).
T4 sequence (Q99489 whole entry): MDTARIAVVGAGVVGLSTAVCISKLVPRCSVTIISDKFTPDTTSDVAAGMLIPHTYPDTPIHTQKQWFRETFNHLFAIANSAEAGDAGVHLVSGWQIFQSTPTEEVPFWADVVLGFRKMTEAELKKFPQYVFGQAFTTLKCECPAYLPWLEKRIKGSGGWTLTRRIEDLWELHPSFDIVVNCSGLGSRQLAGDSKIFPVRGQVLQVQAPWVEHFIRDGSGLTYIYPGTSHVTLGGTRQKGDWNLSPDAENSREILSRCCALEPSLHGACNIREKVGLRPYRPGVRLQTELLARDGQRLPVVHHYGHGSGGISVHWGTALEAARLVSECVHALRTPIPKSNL
The assay can be described thus: (§3) Inhibition of human recombinant N-terminal His-tagged DDO expressed in Escherichia coli BL21(DE3) using D-aspartate as substrate by colorimetric assay. In outline:
(§4)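 Purified enzyme (0.23–4.2 μg) with 10 mM D-Asp in air-saturated 40 mM sodium pyrophosphate pH 8.3, 23 U catalase, 60 μM FAD; 37 °C, 10 min; trichloroacetic acid stop; 2-oxo acid measured as 2,4-dinitrophenylhydrazone at A445.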

Assay [6] has as its target T5, D-aspartate oxidase (Homo sapiens) (UniProt Q99489).
T5 sequence (whole entry): T4 sequence (Q99489 whole entry)
The assay is described as §3. In outline:
as §4

The target in assay [7] is T1, D-amino-acid oxidase. The assay can be described thus: Inhibition of human recombinant N-terminal His-tagged DAO expressed in Escherichia coli BL21(DE3) using D-alanine as substrate by colorimetric assay.
The target of assay [8] is T1, D-amino-acid oxidase. In words: Binding affinity to human recombinant N-terminal His-tagged DAO expressed in Escherichia coli BL21(DE3) at 40 uM after 2 to 30 mins by absorption spectra analysis. The following applies: 200 uM, in the assay text read “at 200 uM” for “at 40 uM”. The method, boiled down:
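Purified enzyme at 1.7 μg/μL in 10 mM sodium pyrophosphate pH 8.3 with 2 mM EDTA, 5 mM 2-mercaptoethanol, 10% (v/v) glycerol; wavelength scans at 25 °C before and after compound addition (final 40 μM or 200 μM depending on compound), recorded at indicated times; binding inferred from perturbation of the absorption spectrum.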
Target sequence in this assay (P14920 whole entry, looked up): as the sequence (P14920 whole entry, looked up) above

Assay [9] concerns the target T1, D-amino-acid oxidase.
Target sequence in this assay (P14920 whole entry): as the sequence (P14920 whole entry, looked up) above
The target in assay [10] is T1, D-amino-acid oxidase. The assay can be described thus: Competitive inhibition of human recombinant N-terminal His-tagged DAO expressed in Escherichia coli BL21(DE3) using D-alanine as substrate by Lineweaver-Burk plot analysis. The method, boiled down:
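Purified N-terminal His-tagged human DAO from E. coli BL21(DE3)pLysS. Colorimetric 2-oxo acid assay in air-saturated 40 mM sodium pyrophosphate pH 8.3 with catalase, 60 μM FAD and 0.5–40 mM D-Ala, 37 °C for 10 min. Stopped with TCA, derivatized with 2,4-dinitrophenylhydrazine, read at A445. Lineweaver–Burk plots; Ki confirmed by slope replot against inhibitor concentration. Three independent experiments.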
Target sequence in this assay (P14920 whole entry, looked up): as the sequence (P14920 whole entry, looked up) above

The target of assay [11] is D-amino-acid oxidase (Homo sapiens, UniProt P14920, Y224F). The assay can be described thus: (§5) Inhibition of human recombinant N-terminal His-tagged DAO Y224F mutant expressed in Escherichia coli BL21(DE3) using D-alanine as substrate after 10 mins by Lineweaver-Burk plot analysis.
D-amino-acid oxidase (Homo sapiens, UniProt P14920, Y224F), sequence (P14920 whole entry Y224F): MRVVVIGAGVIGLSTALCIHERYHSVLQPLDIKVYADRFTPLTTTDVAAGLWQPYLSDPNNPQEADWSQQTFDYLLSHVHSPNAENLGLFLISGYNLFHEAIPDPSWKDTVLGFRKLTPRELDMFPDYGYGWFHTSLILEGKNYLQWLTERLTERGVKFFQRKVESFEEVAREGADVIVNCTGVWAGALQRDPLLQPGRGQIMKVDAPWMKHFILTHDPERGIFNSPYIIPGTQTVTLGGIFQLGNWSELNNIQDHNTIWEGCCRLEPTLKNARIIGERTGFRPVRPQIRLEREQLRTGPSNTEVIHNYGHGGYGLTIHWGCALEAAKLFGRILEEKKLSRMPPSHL
The subject of assay [12] is D-amino-acid oxidase (Homo sapiens), P14920 [Y224F]. The assay is described as §5.
Assay [13] addresses T1, D-amino-acid oxidase. In words: Inhibition of human recombinant N-terminal His-tagged DAO expressed in Escherichia coli BL21(DE3) using D-alanine as substrate by Lineweaver-Burk plot analysis.
Target sequence in this assay (P14920 whole entry): as the sequence (P14920 whole entry, looked up) above
For assay [14], the system named is D-amino-acid oxidase (Homo sapiens), P14920 [Y224A]. The assay can be described thus: (§6) Inhibition of human recombinant N-terminal His-tagged DAO Y224A mutant expressed in Escherichia coli BL21(DE3) using D-alanine as substrate after 10 mins by Lineweaver-Burk plot analysis.
D-amino-acid oxidase (Homo sapiens), P14920 [Y224A], sequence (P14920 whole entry Y224A): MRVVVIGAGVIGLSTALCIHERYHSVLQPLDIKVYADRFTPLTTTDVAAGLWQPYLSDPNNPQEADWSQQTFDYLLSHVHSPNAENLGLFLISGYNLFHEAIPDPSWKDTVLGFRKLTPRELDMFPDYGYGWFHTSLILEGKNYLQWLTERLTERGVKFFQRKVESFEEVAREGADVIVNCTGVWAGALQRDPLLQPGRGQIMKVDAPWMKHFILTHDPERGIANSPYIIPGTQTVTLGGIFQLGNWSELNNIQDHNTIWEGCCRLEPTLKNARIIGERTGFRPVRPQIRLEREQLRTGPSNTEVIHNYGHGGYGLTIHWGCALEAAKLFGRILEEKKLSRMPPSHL
The target of assay [15] is D-amino-acid oxidase (Homo sapiens, UniProt P14920, Y224A). The description is as §6.
D-amino-acid oxidase (Homo sapiens, UniProt P14920, Y224A), sequence (P14920 whole entry Y224A): as above
Assay [16] relates to HEK293. The assay can be described thus: Effect on L-alanine level in G418-resistant HEK293 cells at 17 uM by HPLC analysis relative to vehicle-treated control. Format: functional, cell-based. To be noted: Homo sapiens. In outline:
(§7)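 293/NEO (empty-vector, G418-selected) or 293.HA-hDAO-24 (stable N-terminal HA-tagged human DAO) cells, 1 × 10^6 seeded, maintained in DMEM/10% FBS/800 μg/mL G418; next day fresh medium, compound or vehicle (5% DMSO solution) for 30 min, then 17 mM D-Ala for 24 h. Methanol extraction; D-/L-Ala by OPA/NAC derivatization HPLC with fluorescence; mean ± SD of three assays; Dunnett test vs vehicle.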

For assay [17], the system named is HEK293/NEO. In words: Effect on L-alanine level in G418-resistant HEK293/NEO cells at 83 uM by HPLC analysis relative to vehicle-treated control. Format: functional, cell-based. To be noted: Homo sapiens. In outline:
as §7

For assay [18], the system named is HEK293/NEO. The assay can be described thus: Effect on L-alanine level in G418-resistant HEK293/NEO cells at 17 uM by HPLC analysis relative to vehicle-treated control. Format: functional, cell-based. To be noted: Homo sapiens. In outline:
as §7

In assay [19] the target is T1, D-amino-acid oxidase. The assay can be described thus: Inhibition of human recombinant DAO expressed in G418-resistant HEK293/NEO cells assessed as effect on D-alanine level at 83 uM incubated for 30 mins prior to D-alanine addition measured after 24 hrs by HPLC analysis relative to vehicle-treated control. It counts as cell-based. In outline: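 HEK293 cells stably carrying HA-tagged human DAO (clone 293.HA-hDAO-24) or empty vector (293/NEO), seeded at 1 × 10^6. Next day, fresh medium and 83 μM compound or vehicle (5% DMSO solution) for 30 min, then 17 mM D-Ala for 24 h. Cells methanol-extracted; D-/L-Ala by OPA/NAC-derivatized HPLC. Three independent assays, Dunnett test vs vehicle.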
Target sequence in this assay (P14920 whole entry, looked up): as the sequence (P14920 whole entry, looked up) above

Assay [20] has as its target T1, D-amino-acid oxidase. The following applies: HEK293, 83 uM.
Target sequence in this assay (P14920 whole entry, looked up): as above
Assay [21] concerns HEK293. The assay can be described thus: Effect on L-alanine level in G418-resistant HEK293 cells at 83 uM by HPLC analysis relative to vehicle-treated control. Format: functional, cell-based. To be noted: Homo sapiens. The method, boiled down: as §7
The target in assay [22] is T1, D-amino-acid oxidase. The assay can be described thus: Binding affinity to human recombinant N-terminal His-tagged DAO expressed in Escherichia coli BL21(DE3) at 200 uM after 2 to 30 mins by absorption spectra analysis.
Target sequence in this assay (P14920 whole entry, looked up): as above
The target of assay [23] is T1, D-amino-acid oxidase. To be noted: HEK293/NEO, 17 uM.

Activity calls are given as the source filed them. The calls are words filed in the database; no cut-off is given here. Where only a bound is given, the exact number is not on record here.

D-amino-acid oxidase (Homo sapiens), P14920 [Y224F], sequence (P14920 whole entry Y224F): as the sequence (P14920 whole entry Y224F) above

Take `O=C(O)/C=C/c1cccc(O)c1`: the 50% inhibitory concentration (IC50) in [1] was 6270 µM; in [3], 8390 µM; in [5], > 10000 µM; in assay [7], > 10000 µM. For the same compound, the inhibition entry in [1], in assay [2], in [6] and in assay [7] was “Dose-dependent effect” throughout. For the same compound, in assay [4], the Activity was 51.5%.
On to `O=C(O)c1ccccc1` [BENZOIC ACID], for which the IC50 was 46.9 µM in assay [1], > 10000 µM in [3], > 10000 µM in assay [5] and 65.7 µM in assay [7]. Further, the inhibition entry in assay [1], in [12] and in [14] was “Dose-dependent effect” each time. Besides, the result in assay [8] was Active. In addition, the Ki in [9] stood at 7 µM; in assay [11], 54 µM; in assay [13], 10.9 µM; in assay [15], 37.5 µM. The inhibition entry in assay [10] was “Active”.
Take `CCCc1sc(C(=O)O)cc1CC`: the IC50 in [1] is 7900 µM; in assay [3], > 10000 µM; in assay [5], > 10000 µM; in assay [7], > 10000 µM. Further, the inhibition entry in assay [2], in assay [6] and in assay [7] was “Dose-dependent effect” in each case. Also, the Activity in assay [4] is 67.1%.
As to `O=c1oc2ccccc2cc1O` [3-HYDROXYCOUMARIN], the outcome in assay [16], in assay [17], in assay [18] and in assay [21] was inactive. Besides, the IC50 in assay [1] was 0.44 µM; in assay [3] it was > 10000 µM; in assay [5], 7580 µM; in assay [7] it was 0.943 µM. Besides, the inhibition result in [1], in assay [2], in assay [6], in assay [12], in [14] and in assay [7] was “Dose-dependent effect” throughout. The inhibition result in assay [19] was “inactive”. Moreover, the inhibition result in assay [20] and in [10] was “Active” throughout. The inhibitory constant (Ki) in assay [11] was found to be 0.265 µM; in assay [13], 0.156 µM; in [15], 3.69 µM. Also, in [22], the result was Active.
Consider `O=C(O)c1cc2occc2[nH]1`, for which the outcome in assay [16] and in assay [18] was inactive. Moreover, the inhibition entry in [1], in assay [12] and in [14] was “Dose-dependent effect” each time. Further, the IC50 in [3] and in assay [5] was > 100 µM in each case. In [23], the inhibition result was “inactive”. The inhibition result in assay [10] was “Active”.

The IC50 is the concentration at which inhibition is half-maximal. The Ki is the dissociation constant of the complex between target and ligand, obtained from inhibition or displacement.
